Columns and labels:
rat CB2 [1] = target: T1, rat CB2 (Rattus norvegicus, UniProt Q9QZN9); test: [3H]CP55940 competition, HEK/GIRK membranes; format: binding
T1 sequence (Q9QZN9 1-360): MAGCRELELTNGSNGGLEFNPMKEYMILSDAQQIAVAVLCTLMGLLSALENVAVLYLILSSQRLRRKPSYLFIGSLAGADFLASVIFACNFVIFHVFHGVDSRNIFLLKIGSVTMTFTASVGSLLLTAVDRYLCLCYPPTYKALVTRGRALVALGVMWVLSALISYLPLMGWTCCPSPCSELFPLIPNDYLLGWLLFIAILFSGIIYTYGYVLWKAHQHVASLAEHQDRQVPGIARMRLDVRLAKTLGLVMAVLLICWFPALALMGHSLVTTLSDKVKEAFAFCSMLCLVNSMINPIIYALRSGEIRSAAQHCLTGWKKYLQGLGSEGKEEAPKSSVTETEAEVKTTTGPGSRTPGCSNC

human CB2 = human CB2 (Homo sapiens, UniProt P34972); test: thallium flux, HEK/GIRK cells; format: cell-based
human CB2, sequence (P34972 whole entry): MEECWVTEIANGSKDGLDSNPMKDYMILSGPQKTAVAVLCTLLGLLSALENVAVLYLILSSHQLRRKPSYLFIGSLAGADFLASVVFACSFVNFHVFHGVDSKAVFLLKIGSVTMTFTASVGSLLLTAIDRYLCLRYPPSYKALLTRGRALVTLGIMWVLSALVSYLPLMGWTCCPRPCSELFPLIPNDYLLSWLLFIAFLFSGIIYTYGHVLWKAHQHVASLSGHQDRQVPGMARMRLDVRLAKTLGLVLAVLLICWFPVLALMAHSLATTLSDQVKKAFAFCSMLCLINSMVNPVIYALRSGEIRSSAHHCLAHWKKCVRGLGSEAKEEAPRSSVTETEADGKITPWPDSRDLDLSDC
In short: (§1)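 HEK/GIRK cells were made to stably express the receptor by ViaFect transfection with a pIRESpuro3 construct and selected with 1 μg/mL puromycin. Cells (15,000/well) were seeded overnight at 37 °C. They were loaded with 1.2 μM Thallos-AM in HBSS/20 mM HEPES pH 7.3 for 1 h at RT. Compound or DMSO was added, then 12 mM Tl2SO4 stimulus buffer with agonist 140 s later. The 145–155 s slope was vehicle-subtracted, normalized to maximal JWH133 signal and fit with a four-parameter logistic. Triplicate, three to five experiments.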

rat CB2 [2] = target: T1, rat CB2; test: thallium flux, HEK/GIRK cells; format: cell-based
In short: as §1

human CB1 = human CB1 (Homo sapiens, UniProt P21554); test: thallium flux, HEK/GIRK cells; format: cell-based
human CB1, sequence (P21554 whole entry): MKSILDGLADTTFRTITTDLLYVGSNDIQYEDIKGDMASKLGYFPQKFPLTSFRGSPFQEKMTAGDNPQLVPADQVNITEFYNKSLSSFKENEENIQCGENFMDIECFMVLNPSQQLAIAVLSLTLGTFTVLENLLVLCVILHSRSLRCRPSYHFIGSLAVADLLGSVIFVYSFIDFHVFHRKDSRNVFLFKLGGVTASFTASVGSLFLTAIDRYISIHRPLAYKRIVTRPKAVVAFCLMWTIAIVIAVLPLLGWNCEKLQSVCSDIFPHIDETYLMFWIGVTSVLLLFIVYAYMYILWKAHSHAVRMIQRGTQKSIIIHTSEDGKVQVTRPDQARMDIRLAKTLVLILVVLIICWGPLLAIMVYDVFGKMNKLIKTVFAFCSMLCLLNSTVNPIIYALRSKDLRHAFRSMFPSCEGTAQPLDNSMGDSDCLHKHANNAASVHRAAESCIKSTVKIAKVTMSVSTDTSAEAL

rat CB1 [3] = target: T2, rat CB1 (Rattus norvegicus, UniProt P20272); test: thallium flux, HEK/GIRK cells; format: cell-based
T2 sequence (P20272 whole entry): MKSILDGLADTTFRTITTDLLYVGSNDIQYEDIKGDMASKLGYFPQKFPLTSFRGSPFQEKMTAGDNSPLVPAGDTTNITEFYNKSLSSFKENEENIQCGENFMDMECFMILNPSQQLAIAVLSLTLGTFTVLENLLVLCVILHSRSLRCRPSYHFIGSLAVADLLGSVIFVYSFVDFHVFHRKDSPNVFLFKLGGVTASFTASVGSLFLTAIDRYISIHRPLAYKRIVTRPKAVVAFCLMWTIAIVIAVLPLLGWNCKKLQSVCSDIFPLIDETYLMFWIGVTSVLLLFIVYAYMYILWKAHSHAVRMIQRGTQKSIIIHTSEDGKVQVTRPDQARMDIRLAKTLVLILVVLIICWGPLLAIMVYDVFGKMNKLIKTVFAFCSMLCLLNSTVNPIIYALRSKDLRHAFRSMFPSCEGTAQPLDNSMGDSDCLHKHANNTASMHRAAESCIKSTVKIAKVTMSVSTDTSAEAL

rat CB2 [4] = target: T1, rat CB2; test: thallium flux, HEK/GIRK cells, compound alone; format: cell-based
rat CB1 [5] = target: T2, rat CB1; test: PI hydrolysis, [3H]inositol phosphate chromatography, HEK/Gqi9 cells; format: cell-based
In short: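 HEK293 cells stably expressing Gqi9 were transfected with a pIRESpuro3 receptor construct and puromycin-selected. They were seeded at 1.5 X 10^5 cells/well and assayed after 48 h. Cells were labelled overnight with 0.4 μCi myo-[3H]inositol in inositol-free DMEM with 5% dialyzed FBS. Agonists were added at 5x in 50 mM LiCl/250 mM HEPES pH 7.25 for 30 min at 37 °C. Reactions were stopped with boiling EDTA pH 8.0, and [3H]inositol phosphates were resolved on Dowex AG1-X8 and scintillation counted.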

COc1ccc(C(=O)c2c(C)n(CCN3CCOCC3)c3cc(I)ccc23)cc1 [AM630]
IC50 (rat CB2 [1]): 72.4 nM

CCCC(C)(C)c1ccc2c(c1)OC(C)(C)[C@@H]1CC=C(C)C[C@@H]21 [JWH133]
EC50 (human CB2): 275 nM | EC50 (rat CB2 [2]): 537 nM | EC50 (human CB1): 1230 nM

CCCCC/C=C\C/C=C\C/C=C\C/C=C\CCCC(=O)OC(CO)CO [2-AG]
EC50 (human CB2): 145 nM | EC50 (rat CB2 [2]): 49 nM

CCCCC/C=C\C/C=C\C/C=C\C/C=C\CCCC(=O)NCCCl [ACEA, N-(2-Chloroethyl)-5Z,8Z,11Z,14Z-eicosatetraenamide]
EC50 (human CB2): 1700 nM | EC50 (rat CB2 [2]): 251 nM | EC50 (rat CB1 [3]): 20 nM | EC50 (human CB1): 60.3 nM

Cc1c(Br)cn(Cc2ccc(F)cc2)c(=O)c1NC(=O)C1CCCCCC1 [EC21a]
EC50 (rat CB2 [4]): 100 nM | EC50 (rat CB1 [5]): 1700 nM

— publication PMC11636628 (Journal of receptor and signal transduction research, 2024)
